The record followed here is ChEMBL document CHEMBL4014307, “Diindolylmethane Derivatives: Potent Agonists of the Immunostimulatory Orphan G Protein-Coupled Receptor GPR84” (J Med Chem, 2017).

SMILES strings stand for the structures. Activity calls are given as the source filed them.

For test [1], the target named is T1, G-protein coupled receptor 84 (Homo sapiens, UniProt Q9NQS5). In words: Agonist activity at human GPR84 expressed in CHO cells assessed as beta-arrestin recruitment at 10 uM after 90 mins by beta-galactosidase complementation assay relative to embelin. Format: cell-based. The method in brief: (§1)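 CHO cells co-expressing human GPR84–β-galactosidase fragment and β-arrestin–complementary fragment, 20,000 per well. Compounds in DMSO (final ≤1 %) added for 90 min, then detection reagent for 60 min at rt; luminescence read. Three to five independent experiments in duplicate.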
T1 sequence (Q9NQS5 whole entry, the tested form may be a part): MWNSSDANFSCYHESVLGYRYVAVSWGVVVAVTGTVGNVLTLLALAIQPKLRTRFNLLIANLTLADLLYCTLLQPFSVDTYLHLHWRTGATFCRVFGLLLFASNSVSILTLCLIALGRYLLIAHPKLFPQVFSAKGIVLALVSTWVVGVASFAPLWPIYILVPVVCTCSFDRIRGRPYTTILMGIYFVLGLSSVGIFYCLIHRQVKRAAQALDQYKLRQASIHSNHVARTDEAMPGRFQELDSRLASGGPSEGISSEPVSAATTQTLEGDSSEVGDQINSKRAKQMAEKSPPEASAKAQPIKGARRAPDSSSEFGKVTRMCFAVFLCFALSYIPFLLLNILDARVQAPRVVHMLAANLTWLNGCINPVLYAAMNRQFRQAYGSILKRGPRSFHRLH

Test [2] addresses T1, G-protein coupled receptor 84. In words: Antagonist activity at Gi coupled human GPR84 expressed in CHO cells assessed as inhibition of decanoic acid-induced receptor activation at 10 uM. Format: cell-based.
The target is the same in test [3]. In words: Agonist activity at Gi coupled human GPR84 expressed in CHO cells assessed as inhibition of forskolin-induced cAMP accumulation after 15 mins in presence of [3H]-cAMP by radiometric assay. Format: functional, cell-based. The essentials: (§2)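 Forskolin (10 µM) added with or without test compound for 15 min. Cells lysed in hot (90 °C) EDTA/Triton X-100 solution. cAMP measured radiometrically with bovine adrenal binding protein and [³H]cAMP, expressed as % of forskolin-alone response.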
A general note: Changes in cAMP serve as a functional read-out for many G protein-coupled receptors.

Test [4] concerns the target Free fatty acid receptor 1 (Homo sapiens, UniProt O14842). In words: Agonist activity at Gq protein coupled human FFAR1 expressed in human 1321N1 cells assessed as induction of intracellular calcium level at 10 uM measured at 1.2 secs time interval by Fluo-4-AM dye based fluorescence assay. Format: functional, cell-based. The method in brief:
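1321N1 astrocytoma cells retrovirally expressing human FFAR1, 50,000 per well, loaded 60 min at rt in dark with 3 µM Fluo-4-AM and 0.06 % Pluronic F-127 in HBSS. Compounds at 10 µM final; antagonist mode uses 30 min preincubation before TUG-424 (final 1 µM). Fluorescence at 520 nm (excitation 485 nm), 90 reads at 1.2 s intervals. Normalized to TUG-424 at 10 µM (agonist) or 1 µM (antagonist).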
Background: Calcium flux is commonly read through the fluorescence of an indicator in the cells.

Test [5] concerns the target T2, Free fatty acid receptor 4 (Homo sapiens) (UniProt Q5NUL3).
T2 sequence (whole entry): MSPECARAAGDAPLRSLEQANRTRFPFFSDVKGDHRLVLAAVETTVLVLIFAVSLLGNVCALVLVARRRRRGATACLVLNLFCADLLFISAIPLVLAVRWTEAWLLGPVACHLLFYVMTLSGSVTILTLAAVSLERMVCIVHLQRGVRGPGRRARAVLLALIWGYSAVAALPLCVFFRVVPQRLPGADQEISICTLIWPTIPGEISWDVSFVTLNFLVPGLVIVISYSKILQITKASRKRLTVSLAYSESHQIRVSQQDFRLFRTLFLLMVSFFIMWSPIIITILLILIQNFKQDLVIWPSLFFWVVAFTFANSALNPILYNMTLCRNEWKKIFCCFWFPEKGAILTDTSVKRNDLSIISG
In words: Antagonist activity at human FFAR4 expressed in CHO cells assessed as inhibition of TUG-89-induced beta-arrestin recruitment at 10 uM preincubated for 30 mins followed by TUG-89 addition measured after 90 mins by beta-galactosidase complementation assay. Format: cell-based. On the technique in general: Recruitment of arrestin is a read-out of receptor activation apart from second messengers.

In test [6] the target is T1, G-protein coupled receptor 84. In words: Agonist activity at human GPR84 expressed in CHO cells assessed as beta-arrestin recruitment after 90 mins by beta-galactosidase complementation assay. Format: cell-based. The essentials:
as §1

In test [7] the target is T2, Free fatty acid receptor 4 (Homo sapiens). In words: Agonist activity at human FFAR4 expressed in CHO cells assessed as beta-arrestin recruitment at 10 uM after 90 mins by beta-galactosidase complementation assay. Format: cell-based. The method in brief: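 Human FFAR4 in CHO β-galactosidase complementation cells, 30,000 per well, serum-free F12 ~4 h before assay; final DMSO 1 %, compounds 10 µM. Agonist mode: 90 min with agonist, then detection 60 min rt dark; luminescence. 3–4 experiments in duplicate.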

For test [8], the target named is T1, G-protein coupled receptor 84. In words: Agonist activity at Gi coupled human GPR84 expressed in CHO cells assessed as inhibition of forskolin-induced cAMP accumulation at 10 uM after 15 mins in presence of [3H]-cAMP by radiometric assay relative to decanoic acid. Format: functional, cell-based. The essentials:
as §2

Chain of Free fatty acid receptor 1 (O14842 whole entry): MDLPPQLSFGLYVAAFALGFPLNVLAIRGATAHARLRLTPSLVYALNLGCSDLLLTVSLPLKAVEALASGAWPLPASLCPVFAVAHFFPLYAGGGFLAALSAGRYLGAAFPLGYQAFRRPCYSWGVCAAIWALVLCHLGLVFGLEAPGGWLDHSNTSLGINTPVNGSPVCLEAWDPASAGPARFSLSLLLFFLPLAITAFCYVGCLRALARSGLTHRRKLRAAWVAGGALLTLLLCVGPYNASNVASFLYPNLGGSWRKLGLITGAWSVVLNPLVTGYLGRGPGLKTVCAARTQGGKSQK

On to `O=C(O)c1ccc2[nH]cc(Cc3c[nH]c4ccc(C(=O)O)cc34)c2c1`, for which the results for the Emax in test [1] and in test [8] were -5% and 28%, respectively. Moreover, the inhibition result in test [2] and in test [5] was “inactive” throughout. For the same compound, the values for the EC50 in test [3] and in test [6] were at least 10 µM and above 10 µM, respectively. In addition, the result in test [4] and in test [7] was inactive.

For `Cn1cc(Cc2c[nH]c3ccccc23)c2ccccc21`, the Emax – broadly, the size of the effect at its maximum, as opposed to the concentration needed – came out at 8% in test [1] and 43% in test [8]. Also, the inhibition entry in test [2] and in test [5] was “inactive” throughout. The EC50 (commonly the concentration at which the effect is half-maximal) was at least 10 µM in test [3] and above 10 µM in test [6]. For the same compound, the outcome in test [4] and in test [7] was inactive.

As for `Cn1cc(Cc2cn(C)c3ccccc23)c2ccccc21`, the Emax in test [1] is -3%; in test [8], -37%. The inhibition entry in test [2] and in test [5] was “inactive” each time. Also, the EC50 in test [3] and in test [6] was above 10 µM in each case. Also, the outcome in test [4] and in test [7] was inactive.

As to `c1cc2c(c(C(c3c[nH]c4ccccc34)c3c[nH]c4ccccc34)c1)OCO2`, the values for the Emax in test [1] and in test [8] were 7% and 0%, respectively. Besides, the inhibition entry in test [2] and in test [5] was “inactive” throughout. Also, the half-maximal effective concentration (EC50) in test [3] and in test [6] was above 10 µM throughout. Besides, the result in test [4] and in test [7] was inactive.

For `Clc1ccc2c(Cc3c[nH]c4cc(Cl)ccc34)c[nH]c2c1`, the Emax in test [1] was 118%; in test [8], 4%. The inhibition entry in test [2] and in test [5] was “inactive” in each case. The EC50 in test [3] is above 10 µM; in test [6] it was 5.34 µM. The result in test [4] and in test [7] was inactive.

On to `Fc1ccc2[nH]cc(Cc3c[nH]c4ccc(F)c(F)c34)c2c1F`, for which the results for the Emax in test [1] and in test [8] were -2% and 123%, respectively. In addition, the EC50 was 0.377 µM in test [3] and above 10 µM in test [6]. The outcome in test [4] and in test [7] was inactive. For the same compound, the inhibition entry in test [5] was “inactive”.

In the case of `Cc1ccc2[nH]cc(Cc3c[nH]c4ccc(C)cc34)c2c1`, the Emax in test [1] came to 49%; in test [8], 45%. Further, the EC50 in test [3] and in test [6] was at least 10 µM each time. In addition, the result in test [4] and in test [7] was inactive. Further, in test [5], the inhibition result was “inactive”.

As for `Cc1cccc2[nH]cc(Cc3c[nH]c4cccc(C)c34)c12`, the Emax is 24% in test [1] and 112% in test [8]. Moreover, the EC50 in test [3] is 0.987 µM; in test [6], above 10 µM. Further, the result in test [4] and in test [7] was inactive. Further, the inhibition entry in test [5] is “inactive”.

On to `O=C(c1c[nH]c2ccccc12)c1c[nH]c2ccccc12`, for which the figures for the Emax in test [1] and in test [8] were 161% and 104%, respectively. Moreover, the results for the half-maximal effective concentration (EC50) in test [3] and in test [6] were 0.553 µM and 19 µM, respectively. The result in test [4] and in test [7] was inactive. In addition, the inhibition entry in test [5] was “inactive”.

As to `CC(c1c[nH]c2cccc(F)c12)c1c[nH]c2cccc(F)c12`, the results for the Emax in test [1] and in test [8] were 34% and 5%, respectively. The inhibition entry in test [2] and in test [5] was “inactive” each time. Moreover, the EC50 in test [3] and in test [6] was above 10 µM in each case. Besides, the outcome in test [4] and in test [7] was inactive.

Consider `CCCCC(c1c[nH]c2ccccc12)c1c[nH]c2ccccc12`, for which the Emax in test [1] was -3%; in test [8], -4%. Moreover, the inhibition result in test [2] and in test [5] was “inactive” each time. The EC50 in test [3] and in test [6] was above 10 µM in each case. Besides, the result in test [4] and in test [7] was inactive.

As for `Cc1ccc(C(c2c[nH]c3ccccc23)c2c[nH]c3ccccc23)cc1`, the Emax in test [1] turned out to be 10%; in test [8], 2%. Further, the inhibition entry in test [2] and in test [5] was “inactive” throughout. The EC50 in test [3] and in test [6] was above 10 µM each time. Besides, the result in test [4] and in test [7] was inactive.

`COc1ccc2[nH]cc(C=C3C(=O)Nc4ccc(F)cc43)c2c1`: the Emax in test [1] was -31%; in test [8], 7%. In addition, the inhibition entry in test [2] and in test [5] was “inactive” in each case. Besides, the half-maximal effective concentration (EC50) in test [3] and in test [6] was above 10 µM throughout. Further, the result in test [4] and in test [7] was inactive.

As to `O=C1Nc2ccccc2C1=Cc1ccc2[nH]ccc2c1`, the Emax in test [1] was -7%; in test [8], -16%. Further, the inhibition result in test [2] and in test [5] was “inactive” throughout. Moreover, the EC50 in test [3] and in test [6] was above 10 µM throughout. Further, the outcome in test [4] and in test [7] was inactive.

As to `Clc1cccc2[nH]cc(Cc3c[nH]c4cccc(Cl)c34)c12`, the Emax in test [1] came to 25%; in test [8] it was 111%. The values for the half-maximal effective concentration (EC50) in test [3] and in test [6] were 1.14 µM and above 10 µM, respectively. Also, the result in test [4] and in test [7] was inactive. In addition, the inhibition result in test [5] is “inactive”.

Consider `Fc1ccc2[nH]cc(Cc3c[nH]c4ccccc34)c2c1`, for which the Emax in test [1] came out at 72%; in test [8] it was 115%. For the same compound, the outcome in test [4] and in test [7] was inactive. For the same compound, the inhibition entry in test [5] was “inactive”.

As for `Fc1cc2cc[nH]c2cc1F`, the results for the EC50 in test [3] and in test [6] were above 10 µM and 2.97 µM, respectively.

Take `Fc1cc2c(Cc3c[nH]c4cc(Cl)c(F)cc34)c[nH]c2cc1Cl`: the Emax in test [1] stood at 181%; in test [8], 83%. Further, the results for the EC50 in test [3] and in test [6] were 10.8 µM and 3.98 µM, respectively. For the same compound, the inhibition result in test [5] is “inactive”. Besides, in test [7], the outcome was inactive.

As to `COc1ccc2[nH]cc(Cc3c[nH]c4ccccc34)c2c1`, the Emax came out at 110% in test [1] and 97% in test [8]. Further, the EC50 in test [3] came to 1.89 µM; in test [6] it was 6.47 µM. Further, the result in test [4] and in test [7] was inactive. Moreover, the inhibition entry in test [5] is “inactive”.

Take `COc1ccc2[nH]cc(Cc3c[nH]c4ccc(OC)cc34)c2c1`: the values for the Emax in test [1] and in test [8] were 103% and 119%, respectively. Also, the EC50 is 0.365 to 0.369 µM in test [3] and 1.2 µM in test [6]. For the same compound, the result in test [4] and in test [7] was inactive. Also, in test [5], the inhibition result is “inactive”.

With `Fc1cc2[nH]cc(Cc3c[nH]c4cc(F)c(F)cc34)c2cc1F`, the Emax was found to be 92% in test [1] and 121% in test [8]. In addition, the results for the EC50 in test [3] and in test [6] were 0.187 µM and 10.3 µM, respectively. The outcome in test [4] and in test [7] was inactive. Further, in test [5], the inhibition entry was “inactive”.

For the compound `Fc1ccc2c(Cc3c[nH]c4cc(F)ccc34)c[nH]c2c1`, the Emax in test [1] was 48%; in test [8], 89%. In addition, the results for the EC50 in test [3] and in test [6] were 0.625 µM and 7.53 µM, respectively. Also, the result in test [4] and in test [7] was inactive. In test [5], the inhibition entry is “inactive”.
